Data published in ChEMBL document CHEMBL1131631, “Piperazinyl oxazolidinone antibacterial agents containing a pyridine, diazene, or triazene heteroaromatic ring” (1998).
In brackets after ≈: the same amount, converted by molar mass.

Columns and labels:
Mus musculus [1] = assay: compound was tested against Staphylococcus aureus UC9213 the eperezolid administered (PO) in mouse positive control expressed as ED50 values.
Staphylococcus aureus [2] = assay: Minimum inhibitory concentration against Staphylococcus aureus UC9213; assay type: functional
Summary of the method: (§1)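 MIC in µg/mL. S. aureus UC 9213 is methicillin-susceptible, and S. aureus UC 6685 and S. epidermidis UC 12084 are methicillin-resistant. E. faecalis UC 9217 and S. pneumoniae UC 9912 were also tested.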

[3] = test system: Staphylococcus epidermidis; assay: Minimum inhibitory concentration against Staphylococcus epidermis UC12084; assay type: functional
Summary of the method: as §1

Streptococcus pneumoniae [4] = assay: Minimum inhibitory concentration Streptococcus pneumoniae UC9912; assay type: functional
Summary of the method: as §1

Enterococcus faecalis = assay: Minimum inhibitory concentration against Enterococcus faecalis UC9217; assay type: functional
Summary of the method: as §1

Mus musculus [5] = assay: Compound was tested against Staphylococcus aureus UC9213 after po administration in mouse; assay type: functional
Summary of the method: (§2)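 Lethal systemic S. aureus infection in mice, with oral dosing. The ED50 is the dose in mg/kg body weight per dose that reduces mortality by 50%. The 95% confidence limits are −50% and +100% of the nominal value.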

Staphylococcus aureus [6] = assay: Minimum inhibitory concentration against Staphylococcus aureus UC6685; assay type: functional
Summary of the method: as §1

Caco-2 [7] = assay: (§3) permeability assessment across a monolayer of caco-2 cells in presence of GSH in aqueous base.; assay type: functional, Homo sapiens
Caco-2 [8] = assay: (§4) permeability assessment across a monolayer of caco-2 cells in absence of GSH in aqueous base.; assay type: functional, Homo sapiens
Staphylococcus aureus [9] = assay: compound was tested against Staphylococcus aureus UC9213 the eperezolid administered positive control expressed as ED50 values.; assay type: functional
Summary of the method: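 Eperezolid was given orally in the same lethal systemic mouse S. aureus trial as the test agents. The ED50 is the mg/kg/dose that reduces mortality by 50%.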

Streptococcus pneumoniae [10] = assay: MIC activity against Streptococcus pneumoniae UC9912; assay type: functional
Summary of the method: as §1

Staphylococcus aureus [11] = assay: compound was tested against Staphylococcus aureus UC9213 after po administration.; assay type: functional
Summary of the method: as §2

Caco-2 [12] = assay: (§5) permeability assessment across […]; assay type: functional, Homo sapiens
Caco-2 [13] = assay: as §5; assay type: functional
Caco-2 [14] = assay: as §4; assay type: functional
Caco-2 [15] = assay: as §3; assay type: functional
Caco-2 [16] = assay: as §5; assay type: functional; remark: listed apart in the source
Mus musculus [17] = assay: compound was tested against Staphylococcus aureus UC9213 the vancomycin administered (sc) in mouse positive control expressed as ED50 values.; assay type: functional

Row | SMILES | MIC (Staphylococcus aureus [2]) | MIC [3] | MIC (Streptococcus pneumoniae [4]) | MIC (Enterococcus faecalis) | MIC (Staphylococcus aureus [6]) | MIC (Streptococcus pneumoniae [10]) | ED50 (Mus musculus [1]) | ED50 (Mus musculus [5]) | [A] (Caco-2 [7]) | [A] (Caco-2 [8]) | ED50 (Staphylococcus aureus [9]) | ED50 (Staphylococcus aureus [11]) | [EA] (Caco-2 [12]) | [EA] (Caco-2 [13]) | [A] (Caco-2 [14]) | [A] (Caco-2 [15]) | [EA] (Caco-2 [16]) | ED50 (Mus musculus [17])
1 | CC(=O)NC[C@H]1CN(c2ccc(N3CCN(c4cnccn4)CC3)c(F)c2)C(=O)O1 | 2 µg/mL (≈ 4.83 µM) | 0.5 µg/mL (≈ 1.21 µM) | 0.5 µg/mL (≈ 1.21 µM) | 2 µg/mL (≈ 4.83 µM) | 1 µg/mL (≈ 2.41 µM) | – | 3.2 mg/kg | 12.5 mg/kg | – | – | – | – | – | – | – | – | – | –
2 | CC(=O)NC[C@H]1CN(c2ccc(N3CCN(c4cccnn4)CC3)c(F)c2)C(=O)O1 | 4 µg/mL (≈ 9.65 µM) | 0.5 µg/mL (≈ 1.21 µM) | 0.5 µg/mL (≈ 1.21 µM) | 2 µg/mL (≈ 4.83 µM) | 2 µg/mL (≈ 4.83 µM) | – | 8.7 mg/kg | 8.8 mg/kg | 36 µM | – | – | – | – | – | – | – | – | –
3 | CC(=O)NC[C@H]1CN(c2ccc(N3CCN(c4cc(N)nc(N)n4)CC3)c(F)c2)C(=O)O1 | 8 µg/mL (≈ 18 µM) | 1 µg/mL (≈ 2.25 µM) | < 0.5 µg/mL | 2 µg/mL (≈ 4.5 µM) | 4 µg/mL (≈ 9 µM) | – | – | – | – | – | – | – | – | – | – | – | – | –
4 | CC(=O)NC[C@H]1CN(c2ccc(N3CCN(c4ccnc(C)c4)CC3)c(F)c2)C(=O)O1 | 4 µg/mL (≈ 9.36 µM) | 0.5 µg/mL (≈ 1.17 µM) | 0.25 µg/mL (≈ 0.585 µM) | 2 µg/mL (≈ 4.68 µM) | 2 µg/mL (≈ 4.68 µM) | – | – | – | – | – | – | – | – | – | – | – | – | –
5 | CC(=O)NC[C@H]1CN(c2ccc(N3CCN(c4ccnc(Cl)n4)CC3)c(F)c2)C(=O)O1 | 2 µg/mL (≈ 4.46 µM) | 0.5 µg/mL (≈ 1.11 µM) | – | 1 µg/mL (≈ 2.23 µM) | 1 µg/mL (≈ 2.23 µM) | 0.5 µg/mL (≈ 1.11 µM) | – | – | 17 µM | 17 µM | 1.8 mg/kg | 14.6 mg/kg | 50 µM | – | – | – | – | –
6 | CC(=O)NC[C@H]1CN(c2ccc(N3CCN(c4ccc5nc(C)c(C(C)=O)n5n4)CC3)c(F)c2)C(=O)O1 | 4 µg/mL (≈ 7.85 µM) | 1 µg/mL (≈ 1.96 µM) | 0.5 µg/mL (≈ 0.981 µM) | 4 µg/mL (≈ 7.85 µM) | 4 µg/mL (≈ 7.85 µM) | – | – | – | – | – | – | – | – | – | – | – | – | –
7 | CC(=O)NC[C@H]1CN(c2ccc(N3CCN(c4cccc(Br)n4)CC3)c(F)c2)C(=O)O1 | 2 µg/mL (≈ 4.06 µM) | 0.5 µg/mL (≈ 1.02 µM) | 0.5 µg/mL (≈ 1.02 µM) | 1 µg/mL (≈ 2.03 µM) | 1 µg/mL (≈ 2.03 µM) | – | – | – | 2.6 µM | 2.6 µM | 2.7 mg/kg | > 20 mg/kg | 50 µM | – | – | – | – | –
8 | CC(=O)NC[C@H]1CN(c2ccc(N3CCN(c4ccncn4)CC3)c(F)c2)C(=O)O1 | 2 µg/mL (≈ 4.83 µM) | 1 µg/mL (≈ 2.41 µM) | 0.5 µg/mL (≈ 1.21 µM) | 1 µg/mL (≈ 2.41 µM) | 2 µg/mL (≈ 4.83 µM) | – | 1.8 mg/kg | 4.4 mg/kg | 40 µM | 40 µM | – | – | 50 µM | – | – | – | – | –
9 | CC(=O)NC[C@H]1CN(c2ccc(N3CCOCC3)c(F)c2)C(=O)O1 [LINEZOLID] | – | 1 µg/mL (≈ 2.96 µM) | – | – | – | – | – | 5.6 mg/kg | – | – | – | – | – | – | – | – | – | 3.9 mg/kg
10 | CC(=O)NC[C@H]1CN(c2ccc(N3CCN(c4c(Cl)c(Cl)nc(Cl)c4Cl)CC3)c(F)c2)C(=O)O1 | > 16 µg/mL | > 16 µg/mL | > 16 µg/mL | > 16 µg/mL | > 16 µg/mL | – | – | – | – | – | – | – | – | – | – | – | – | –
11 | CC(=O)NC[C@H]1CN(c2ccc(N3CCN(c4ccc(C)nn4)CC3)c(F)c2)C(=O)O1 | 4 µg/mL (≈ 9.34 µM) | 1 µg/mL (≈ 2.33 µM) | 0.5 µg/mL (≈ 1.17 µM) | 2 µg/mL (≈ 4.67 µM) | 2 µg/mL (≈ 4.67 µM) | – | 8.7 mg/kg | 6.3 mg/kg | – | – | – | – | – | – | – | – | – | –

Further molecules by falling MIC (Staphylococcus aureus [2]), results first:

Row | MIC (Staphylococcus aureus [2]) | MIC [3] | MIC (Streptococcus pneumoniae [4]) | MIC (Enterococcus faecalis) | MIC (Staphylococcus aureus [6]) | MIC (Streptococcus pneumoniae [10]) | SMILES | ED50 (Mus musculus [1]) | ED50 (Mus musculus [5]) | [A] (Caco-2 [7]) | [A] (Caco-2 [8]) | ED50 (Staphylococcus aureus [9]) | ED50 (Staphylococcus aureus [11]) | [EA] (Caco-2 [12]) | [EA] (Caco-2 [13]) | [A] (Caco-2 [14]) | [A] (Caco-2 [15]) | [EA] (Caco-2 [16]) | ED50 (Mus musculus [17])
12 | 4 µg/mL (≈ 9.67 µM) | 0.5 µg/mL (≈ 1.21 µM) | < 0.125 µg/mL | 2 µg/mL (≈ 4.84 µM) | 2 µg/mL (≈ 4.84 µM) | – | CC(=O)NC[C@H]1CN(c2ccc(N3CCN(c4ccncc4)CC3)c(F)c2)C(=O)O1 | – | – | – | – | – | – | – | – | – | – | – | –
13 | 4 µg/mL (≈ 8.57 µM) | 2 µg/mL (≈ 4.29 µM) | 1 µg/mL (≈ 2.14 µM) | 4 µg/mL (≈ 8.57 µM) | 4 µg/mL (≈ 8.57 µM) | – | CC(=O)NC[C@H]1CN(c2ccc(N3CCN(c4nc(C)cc(C)c4C#N)CC3)c(F)c2)C(=O)O1 | – | – | – | – | – | – | – | – | – | – | – | –
14 | 4 µg/mL (≈ 9.67 µM) | 1 µg/mL (≈ 2.42 µM) | 0.5 µg/mL (≈ 1.21 µM) | 2 µg/mL (≈ 4.84 µM) | 2 µg/mL (≈ 4.84 µM) | – | CC(=O)NC[C@H]1CN(c2ccc(N3CCN(c4ccccn4)CC3)c(F)c2)C(=O)O1 | 6 mg/kg | 11.2 mg/kg | 37 µM | 37 µM | – | – | – | – | – | – | – | –
15 | 2 µg/mL (≈ 4.56 µM) | 0.5 µg/mL (≈ 1.14 µM) | 0.5 µg/mL (≈ 1.14 µM) | 1 µg/mL (≈ 2.28 µM) | 2 µg/mL (≈ 4.56 µM) | – | CC(=O)NC[C@H]1CN(c2ccc(N3CCN(c4ccc(C#N)cn4)CC3)c(F)c2)C(=O)O1 | 5.8 mg/kg | 6.8 mg/kg | – | – | – | – | – | – | – | – | – | –
16 | 2 µg/mL (≈ 4.46 µM) | 0.5 µg/mL (≈ 1.11 µM) | 0.5 µg/mL (≈ 1.11 µM) | 1 µg/mL (≈ 2.23 µM) | 1 µg/mL (≈ 2.23 µM) | – | CC(=O)NC[C@H]1CN(c2ccc(N3CCN(c4cncc(Cl)n4)CC3)c(F)c2)C(=O)O1 | – | – | – | – | 3.2 mg/kg | > 20 mg/kg | – | – | – | – | – | –
17 | 2 µg/mL (≈ 4.14 µM) | 1 µg/mL (≈ 2.07 µM) | 0.5 µg/mL (≈ 1.03 µM) | 2 µg/mL (≈ 4.14 µM) | 2 µg/mL (≈ 4.14 µM) | – | CC(=O)NC[C@H]1CN(c2ccc(N3CCN(c4cnnc(Cl)c4Cl)CC3)c(F)c2)C(=O)O1 | – | – | – | – | 3.2 mg/kg | > 20 mg/kg | – | 0 µM | 34 µM | 34 µM | 50 µM | –
